In data set [1] the test system is Liver. The data set is described as follows: Half life in Swiss Webster mouse liver S9 fraction by UV-HPLC analysis. It is filed as ADME, subcellular.
Data set [2] relates to L6. The data set is described as follows: Cytotoxicity against rat L6 cells assessed as cell viability after 70 hrs by Alamar blue assay. It is filed as cell-based. The conditions noted are these: L6, 70 h. Background: Alamar Blue is a resazurin reagent that responds to reducing activity.
For data set [3], the system named is Plasmodium falciparum. In words: Antiplasmodial activity against Plasmodium falciparum K1 assessed as [3H]-hypoxanthine incorporation after 48 hrs by liquid scintillation counting analysis. It is filed as functional, organism-based.
For data set [4], the system named is Trypanosoma brucei rhodesiense. In words: Antitrypanosomal activity against Trypanosoma brucei rhodesiense STIB900 assessed as parasite growth inhibition after 70 hrs by Alamar blue assay. The class given is functional, organism-based. As to conditions: STIB900, 70 h.
Data set [5] deals with Trypanosoma brucei brucei. In words: Antitrypanosomal activity against Trypanosoma brucei brucei GVR35 infected in NMRI mouse assessed as cured animal at 100 mg/kg, po administered on day 21 post infection for 5 days measured up to 180 days. It is filed as functional, organism-based. On the set-up: dose 100 mg/kg. The procedure, abridged: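 Second-stage CNS model, oral dosing. A cure is survival beyond 180 days after infection without parasitemia relapse. Mean survival days are computed from mice with and without relapse. Reference diamidine control given once at 40 mg/kg ip.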

For data set [6], the system named is Trypanosoma brucei brucei. The data set is described as follows: Antitrypanosomal activity against Trypanosoma brucei brucei GVR35 infected in NMRI mouse assessed as mouse survival at 100 mg/kg, po administered on day 21 post infection for 5 days measured up to 180 days. The class given is functional. The method in brief:
(§1)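 Oral dosing in the T. b. brucei GVR35 second-stage (CNS) mouse model, daily for 5 or 10 days. Cure means survival for more than 180 days after infection with no parasitemia relapse. Mean survival days are computed across mice with and without relapse.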

For data set [7], the system named is Liver microsomes. In words: Half life in human liver microsomes by UV-HPLC analysis. The class given is ADME, Microsome. The procedure, abridged:
(§2)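 Substrate at 10 μM with 0.5 mg/ml pooled human or mouse liver microsomes, 0.5% DMSO, in 100 mM phosphate pH 7.4 with 3.3 mM MgCl2. After 5-min pre-equilibration at 37°C, 1 mM β-NADPH is added; triplicates.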
(Liver microsomes are a subcellular fraction often used to study metabolism.)

The subject of data set [8] is Liver. In words: Half life in mouse liver microsomes by UV-HPLC analysis. The class given is ADME, Microsome. The procedure, abridged: as §2
The test system of data set [9] is Trypanosoma brucei rhodesiense. The data set is described as follows: Antitrypanosomal activity against Trypanosoma brucei rhodesiense STIB900 infected in NMRI mouse assessed as mouse survival at 5 mg/kg, ip administered on day 3 post infection for 4 days measured up to 60 days. The conditions noted are these: route intraperitoneal. The class given is functional.

The test system of data set [10] is Trypanosoma brucei rhodesiense. The data set is described as follows: Antitrypanosomal activity against Trypanosoma brucei rhodesiense STIB900 infected in NMRI mouse assessed as cured animal at 10 mg/kg, ip administered on day 3 post infection for 4 days measured up to 60 days. It is filed as functional, organism-based. On the set-up: dose 10 mg/kg. The procedure, abridged:
(§3)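 Acute-stage mouse model: compound dosed daily for 4 days. A cure is a mouse surviving parasite-free for 60 days. Average days of survival also recorded.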

Data set [11] relates to Trypanosoma brucei rhodesiense. In words: Antitrypanosomal activity against Trypanosoma brucei rhodesiense STIB900 infected in NMRI mouse assessed as cured animal at 5 mg/kg, ip administered on day 3 post infection for 4 days measured up to 60 days. The class given is functional, organism-based. On the set-up: dose 5 mg/kg. The procedure, abridged:
as §3

The subject of data set [12] is Trypanosoma brucei rhodesiense. In words: Antitrypanosomal activity against Trypanosoma brucei rhodesiense STIB900 infected in NMRI mouse assessed as mouse survival at 20 mg/kg, ip administered on day 3 post infection for 4 days measured up to 60 days. The class given is functional. As to conditions: route intraperitoneal.
Data set [13] deals with Trypanosoma brucei rhodesiense. In words: Antitrypanosomal activity against Trypanosoma brucei rhodesiense STIB900 infected in NMRI mouse assessed as cured animal at 20 mg/kg, ip administered on day 3 post infection for 4 days measured up to 60 days. The class given is functional, organism-based. On the set-up: dose 20 mg/kg. The procedure, abridged:
as §3

Data set [14] relates to Plasmodium falciparum. In words: Potency index, ratio of pentamidine IC50 to compound IC50 for Plasmodium falciparum K1. It is filed as functional.
In data set [15] the test system is Trypanosoma brucei brucei. The data set is described as follows: Antitrypanosomal activity against Trypanosoma brucei brucei GVR35 infected in NMRI mouse assessed as mouse survival at 100 mg/kg, po administered on day 21 post infection for 10 days measured up to 180 days. The class given is functional. The method in brief:
as §1

Data set [16] concerns Trypanosoma brucei rhodesiense. In words: Antitrypanosomal activity against Trypanosoma brucei rhodesiense STIB900 infected in NMRI mouse assessed as cured animal at 100 mg/kg, ip administered on day 3 post infection for 4 days measured up to 60 days. More on the design: dose 100 mg/kg. The class given is functional, organism-based. The method in brief: as §3
In data set [17] the test system is Trypanosoma brucei rhodesiense. The data set is described as follows: Antitrypanosomal activity against Trypanosoma brucei rhodesiense STIB900 infected in NMRI mouse assessed as mouse survival at 100 mg/kg, ip administered on day 3 post infection for 4 days measured up to 60 days. It is filed as functional. The conditions noted are these: route intraperitoneal.

Active and inactive are the calls of the source. The rule behind the calls is not given here.

The term IC50 denotes the concentration that inhibits the measured activity by half. `N/C(=N\O)c1ccc(-c2cncc(-c3ccc(/C(N)=N/O)cn3)n2)nc1` had a t1/2 in data set [1] of 20 min. Also, the IC50 was more than 196 µM in [2], 7.01 µM in data set [3] and 90.6 µM in data set [4].

As to `CO/N=C(\N)c1ccc(-c2ccc(-c3ccc(/C(N)=N/OC)cn3)o2)cc1`, in data set [5], the outcome was Active. In data set [6], the MSD is more than 180 days.

As for `CO/N=C(\N)c1ccc(-c2cncc(-c3ccc(/C(N)=N\OC)cc3)n2)nc1`, the results for the t1/2 in data set [7] and in data set [8] were 7.6 min and 210 min, respectively. Further, the IC50 in [2] was more than 180 µM; in data set [3], 5.6 µM; in data set [4], 25.3 µM.

With `N=C(N)c1ccc(-c2cncc(-c3ccc(C(=N)N)nc3)n2)cn1`, the Survival in [9] is more than 36.5 days. The IC50 in data set [2] amounted to 24.4 µM; in [3], 0.085 µM; in data set [4], 0.0048 µM.

`N/C(=N\O)c1ccc(-c2cncc(-c3ccc(/C(N)=N/O)nc3)n2)cc1` had a t1/2 in data set [1] of 36 min. Also, the half-inhibitory concentration (IC50) in data set [2] was 5 µM; in data set [3], 0.453 µM; in data set [4], 10.8 µM.

Take `CO/N=C(\N)c1ccc(-c2ccc(-c3ccc(/C(N)=N/OC)cn3)o2)nc1`: in data set [5], the result was Active. Moreover, the MSD in [6] is more than 180 days.

For the compound `CONC(=N)c1ccc(-c2ccc(-c3ccc(C(=N)NOC)cc3)o2)cc1` [PAFURAMIDINE], the t1/2 stood at 6.8 min in [7] and 150 min in [8]. Further, the outcome in data set [10] was Active. For the same compound, the MSD in [6] is more than 167.8 days.

For `N/C(=N\O)c1ccc(-c2cncc(-c3ccc(/C(N)=N/O)cn3)n2)cc1`, the t1/2 in data set [1] is 30 min. Moreover, the IC50 in data set [2] is 24.6 µM; in data set [3], 8.4 µM; in [4] it was 7.78 µM.

As to `N=C(N)c1ccc(-c2cnc(-c3ccc(C(=N)N)cc3)cn2)cc1`, in data set [9], the Survival worked out at 36.5 days. Besides, in data set [11], the result was inactive.

Take `N=C(N)c1ccc(-c2cncc(-c3ccc(C(=N)N)cc3F)n2)c(F)c1`: in [9], the Survival is more than 41 days. Besides, the IC50 stood at 29.8 µM in data set [2] and 0.027 µM in [4]. Also, the result in data set [11] was inactive.

In the case of `N=C(N)c1ccc(-c2ccc(-c3ccc(C(=N)N)cc3)o2)cc1` [FURAMIDINE], the Survival in [9] is more than 46 days; in [12], more than 57.75 days.

For `N=C(N)c1ccc(-c2cncc(-c3ccc(C(=N)N)nc3)n2)cc1`, the Survival in data set [9] is more than 60 days. The IC50 turned out to be 34.1 µM in [2], 0.01 µM in data set [3] and 0.006 µM in data set [4].

For `N=C(N)c1ccc(-c2ccc(-c3ccc(C(=N)N)cn3)o2)nc1`, in data set [13], the outcome was Active. Further, the figures for the Survival in data set [9] and in [12] were more than 49.5 days and more than 60 days, respectively. In [2], the IC50 is 83 µM.

In the case of `CO/N=C(\N)c1ccc(-c2cncc(-c3ccc(/C(N)=N\OC)cc3)n2)cn1`, the t1/2 in [7] is 6.5 min; in data set [8], 35 min. Further, the results for the IC50 in [2], in data set [3] and in data set [4] were more than 185 µM, 0.453 µM and 194 µM, respectively.

With `CO/N=C(\N)c1ccc(-c2cncc(-c3ccc(/C(N)=N\OC)nc3)n2)cn1`, the results for the t1/2 in data set [7] and in data set [8] were 14 min and 59 min, respectively. For the same compound, the IC50 in data set [2] is more than 212 µM; in data set [3], 0.328 µM; in data set [4], 7.87 µM.

Regarding `N=C(N)c1ccc(-c2cncc(-c3ccc(C(=N)N)cc3)n2)cc1`, the “Ratio IC50” value in [14] is given as 5. In addition, the Survival in [9] is more than 53.5 days. Moreover, the IC50 in [2] was found to be 80.8 µM; in data set [3], 0.01 µM; in [4] it was 0.0058 µM.

Turning to `N/C(=N\O)c1ccc(-c2cncc(-c3ccc(/C(N)=N/O)cc3)n2)cc1`, the outcome in [5] and in data set [10] was inactive. The compound also gave a t1/2 in data set [1] of 1.9 min. Also, the IC50 came out at 2.9 µM in data set [2], 0.87 µM in data set [3] and 7.95 µM in [4]. Further, the MSD in [6] came to 69 days.

Consider `Cc1cc(C(=N)N)ccc1-c1cncc(-c2ccc(C(=N)N)cc2C)n1`, for which the IC50 in data set [2] was 117 µM; in [3] it was 0.323 µM; in data set [4], 0.462 µM.

Regarding `CO/N=C(\N)c1ccc(-c2cncc(-c3ccc(/C(N)=N\OC)cn3)n2)nc1`, the values for the t1/2 in data set [7] and in data set [8] were 70 min and 200 min, respectively. The result in data set [5] was inactive. Besides, the IC50 in [2] stood at 20.1 µM; in [3], 7.39 µM; in data set [4], 120 µM. The MSD in data set [6] was found to be 67.2 days.

For the compound `N=C(N)c1ccc(-c2cncc(-c3ccc(C(=N)N)cn3)n2)nc1`, the Survival in data set [9] is more than 53.75 days. Further, the IC50 in data set [2] worked out at 139 µM; in data set [3] it was 0.031 µM; in data set [4], 0.037 µM.

Consider `N/C(=N\O)c1ccc(-c2cncc(-c3ccc(/C(N)=N\O)nc3)n2)cn1`, for which the outcome in data set [5] was inactive. The compound also had a t1/2 in data set [1] of 51 min. Further, the figures for the IC50 in [2], in data set [3] and in [4] were more than 190 µM, 0.785 µM and 95.4 µM, respectively. In [6], the MSD stood at 95.2 days.

As for `CO/N=C(\N)c1ccc(-c2cncc(-c3ccc(/C(N)=N\OC)cc3)n2)cc1`, the t1/2 in data set [7] worked out at 8.6 min; in [8] it was 26 min. Besides, the IC50 in data set [2] is 58.7 µM; in [3], 0.41 µM; in data set [4], 18.9 µM. For the same compound, the results for the MSD in data set [6] and in data set [15] were more than 173.8 days and more than 180 days, respectively.

Take `N=C(NO)c1ccc(-c2ccc(-c3ccc(/C(N)=N\O)cc3)o2)cc1`: the t1/2 in data set [1] is 29 min. For the same compound, in data set [16], the result was inactive. Further, in data set [17], the Survival came to 50 days.

As to `N=C(N)c1ccc(-c2ccc(-c3ccc(C(=N)N)cn3)o2)cc1`, the outcome in [13] was Active. Also, the Survival is more than 54.5 days in [9] and more than 60 days in data set [12].

For `N=C(N)c1ccc(-c2cncc(-c3ccc(C(=N)N)cn3)n2)cc1`, the Survival in data set [9] is more than 60 days. Moreover, the IC50 turned out to be 117 µM in data set [2], 0.052 µM in data set [3] and 0.014 µM in [4]. In data set [11], the result was Active.
